Source: ChEMBL document CHEMBL3244044, “Synthesis and antitumor activity of halogen-substituted 4-(3,3-dimethyl-1-triazeno)quinolines” (J Med Chem, 1978)

How the values were obtained:
Mus musculus [1] = test: Toxicity in mouse P388 cells allografted mouse at 30 mg/kg, ip qd for 9 days; format: organism-based; set-up: dose 30 mg/kg, route intraperitoneal; details: in vivo, 216 h
Outline: (§1)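 NCI protocol. Groups of five to ten mice were inoculated intraperitoneally with about 10^6 tumor cells. Drug was given ip once daily for 9 consecutive days, starting 24 h after tumor implantation, over a range of dose levels. Toxicity was read as the average body weight change at the end of drug treatment.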

B16 [2] = test: Antitumor activity against mouse B16 cells allografted mouse assessed as host survival at 50 mg/kg, ip qd for 9 days relative to control; format: functional; details: route intraperitoneal
Outline: (§2)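 B16 melanoma-bearing mice given drug ip once daily for 9 days, starting 24 h after tumor implantation. Read-out is average survival in days, expressed as %T/C = (average survival of treated mice)/(average survival of control mice) × 100.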

L1210 [3] = test: Antitumor activity against mouse L1210 cells allografted mouse assessed as host survival at 40 mg/kg, ip qd for 9 days relative to control; format: functional; details: route intraperitoneal
Outline: (§3)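 NCI protocol: groups of five to ten mice inoculated ip with approximately 10^6 P-388 or L1210 cells. Drug given over a range of dose levels starting 24 h after implantation, once daily for 9 consecutive days. Survival expressed as %T/C = (average survival of treated)/(average survival of control) × 100.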

Mus musculus [4] = test: Toxicity in mouse B16 cells allografted mouse at 30 mg/kg, ip qd for 9 days; format: organism-based; set-up: dose 30 mg/kg, route intraperitoneal; details: in vivo, 216 h
Outline: (§4)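 Mice bearing B16 melanoma, dosed ip once daily for 9 days from 24 h after tumor implantation. Toxicity is recorded as the average body weight change at the end of drug treatment.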

P388 [5] = test: Antitumor activity against mouse P388 cells allografted mouse assessed as host survival at 20 mg/kg, ip qd for 9 days relative to control; format: functional; details: route intraperitoneal; outline: as §3
B16 [6] = test: Antitumor activity against mouse B16 cells allografted mouse assessed as host survival at 18 mg/kg, ip qd for 9 days relative to control; format: functional; details: route intraperitoneal; outline: as §2
Mus musculus [7] = test: Toxicity in mouse B16 cells allografted mouse at 50 mg/kg, ip qd for 9 days; format: organism-based; set-up: dose 50 mg/kg, route intraperitoneal; details: in vivo, 216 h; outline: as §4
B16 [8] = test: Antitumor activity against mouse B16 cells allografted mouse assessed as host survival at 30 mg/kg, ip qd for 9 days relative to control; format: functional; details: route intraperitoneal; outline: as §2
[9] = Binding affinity to synthetic melanin at 5.8 mg/100 mL after 15 mins by UV-spectroscopic analysis; format: physicochemical; details: 0.25 h
Outline: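 Synthetic melanin was made from DL-Dopa with tyrosinase in 0.1 M phosphate pH 6.6 at 37 °C for 4 h. Melanin suspension (1.1 mg dry weight) was mixed with phosphate buffer (0.05 M, pH 6.4, 5% Me2SO), water, and 1 mL of drug solution (5.8 mg/100 mL). The mixture was shaken 15 min at room temperature and filtered. Unbound drug in the filtrate was measured by UV against a drug-free blank.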

Mus musculus [10] = test: Toxicity in mouse L1210 cells allografted mouse at 40 mg/kg, ip qd for 9 days; format: organism-based; set-up: dose 40 mg/kg, route intraperitoneal; details: in vivo, 216 h
Outline: (§5)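 Groups of five to ten mice were inoculated ip with about 10^6 L1210 cells and dosed once daily for 9 consecutive days beginning 24 h post-implantation. Toxicity was taken as the average body weight change at the end of drug treatment.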

Mus musculus [11] = test: Toxicity in mouse P388 cells allografted mouse at 20 mg/kg, ip qd for 9 days; format: organism-based; set-up: dose 20 mg/kg, route intraperitoneal; details: in vivo, 216 h; outline: as §1
P388 [12] = test: Antitumor activity against mouse P388 cells allografted mouse assessed as host survival at 30 mg/kg, ip qd for 9 days relative to control; format: functional; details: route intraperitoneal; outline: as §3
Mus musculus [13] = test: Toxicity in mouse L1210 cells allografted mouse at 30 mg/kg, ip qd for 9 days; format: organism-based; set-up: dose 30 mg/kg, route intraperitoneal; details: in vivo, 216 h; outline: as §5
L1210 [14] = test: Antitumor activity against mouse L1210 cells allografted mouse assessed as host survival at 30 mg/kg, ip qd for 9 days relative to control; format: functional; details: route intraperitoneal; outline: as §3
Mus musculus [15] = test: Toxicity in mouse B16 cells allografted mouse at 18 mg/kg, ip qd for 9 days; format: organism-based; set-up: dose 18 mg/kg, route intraperitoneal; details: in vivo, 216 h; outline: as §4
Mus musculus [16] = test: Toxicity in mouse L1210 cells allografted mouse at 20 mg/kg, ip qd for 9 days; format: organism-based; set-up: dose 20 mg/kg, route intraperitoneal; details: in vivo, 216 h; outline: as §5
P388 [17] = test: Antitumor activity against mouse P388 cells allografted mouse assessed as host survival at 40 mg/kg, ip qd for 9 days relative to control; format: functional; details: route intraperitoneal; outline: as §3
L1210 [18] = test: Antitumor activity against mouse L1210 cells allografted mouse assessed as host survival at 20 mg/kg, ip qd for 9 days relative to control; format: functional; details: route intraperitoneal; outline: as §3
Mus musculus [19] = test: Toxicity in mouse P388 cells allografted mouse at 40 mg/kg, ip qd for 9 days; format: organism-based; set-up: dose 40 mg/kg, route intraperitoneal; details: in vivo, 216 h; outline: as §1
B16 [20] = test: Antitumor activity against mouse B16 cells allografted mouse assessed as host survival at 24 mg/kg, ip qd for 9 days relative to control; format: functional; details: route intraperitoneal; outline: as §2
Mus musculus [21] = test: Toxicity in mouse P388 cells allografted mouse at 50 mg/kg, ip qd for 9 days; format: organism-based; set-up: dose 50 mg/kg, route intraperitoneal; details: in vivo, 216 h; outline: as §1
P388 [22] = test: Antitumor activity against mouse P388 cells allografted mouse assessed as host survival at 50 mg/kg, ip qd for 9 days relative to control; format: functional; details: route intraperitoneal; outline: as §3
B16 [23] = test: Antitumor activity against mouse B16 cells allografted mouse assessed as host survival at 40 mg/kg, ip qd for 9 days relative to control; format: functional; details: route intraperitoneal; outline: as §2
Mus musculus [24] = test: Toxicity in mouse B16 cells allografted mouse at 40 mg/kg, ip qd for 9 days; format: organism-based; set-up: dose 40 mg/kg, route intraperitoneal; details: in vivo, 216 h; outline: as §4
Mus musculus [25] = test: Toxicity in mouse B16 cells allografted mouse at 66.7 mg/kg, ip qd for 9 days; format: organism-based; set-up: dose 66.7 mg/kg, route intraperitoneal; details: in vivo, 216 h; outline: as §4
Mus musculus [26] = test: Toxicity in mouse B16 cells allografted mouse at 24 mg/kg, ip qd for 9 days; format: organism-based; set-up: dose 24 mg/kg, route intraperitoneal; details: in vivo, 216 h; outline: as §4
B16 [27] = test: Antitumor activity against mouse B16 cells allografted mouse assessed as host survival at 66.7 mg/kg, ip qd for 9 days relative to control; format: functional; details: route intraperitoneal; outline: as §2

SMILES	Activity (Mus musculus [1]) [%]	T/C (L1210 [3]) [%]	T/C (P388 [5]) [%]	Activity [9] [%]	Activity (Mus musculus [10]) [%]	Activity (Mus musculus [11]) [%]	T/C (P388 [12]) [%]	Activity (Mus musculus [13]) [%]	T/C (L1210 [14]) [%]	T/C (P388 [17]) [%]	Activity (Mus musculus [19]) [%]	also measured
CN(C)/N=N\c1ccnc2c(Cl)cccc12	-15	155	172	56.4	-4.9	-2.1	167	0	165	–	–	Survival (B16 [2]): 20.8 days; T/C (B16 [2]): 99%; Activity (Mus musculus [4]): -2.9%; Survival (B16 [6]): 21.6 days; T/C (B16 [6]): 103%; Activity (Mus musculus [7]): -3.9%; Survival (B16 [8]): 21.3 days; T/C (B16 [8]): 101%; Activity (Mus musculus [15]): -0.3%
CN(C)/N=N\c1ccnc2cc(Cl)ccc12	-16.3	–	–	48	–	–	137	-1	152	119	-22.6	Activity (Mus musculus [16]): 5.1%; T/C (L1210 [18]): 154%
CN(C)/N=N\c1ccnc2c(Br)cccc12	4.8	144	109	48.1	-5.9	16	113	6.1	137	125	-3.3	Survival (B16 [20]): 20.3 days; T/C (B16 [20]): 97%; Activity (Mus musculus [21]): -5%; T/C (P388 [22]): 117%; Survival (B16 [23]): 19 days; T/C (B16 [23]): 90%; Activity (Mus musculus [24]): -3%; Activity (Mus musculus [25]): -3.7%; Activity (Mus musculus [26]): -1.1%; Survival (B16 [27]): 21.3 days; T/C (B16 [27]): 101%
